Reference: ChEMBL document CHEMBL3808289, “Discovery of a Selective Series of Inhibitors of Plasmodium falciparum HDACs” (ACS Med Chem Lett, 2016)
Calls of active or inactive are those of the source. No cut-off for these calls is given here.

Columns and labels:
Plasmodium falciparum = test: Antimalarial activity against Plasmodium falciparum 3D7 infected human erythrocytes assessed as parasite growth inhibition after 72 hrs by spectrophotometry; type: functional, organism-based; conditions: 3D7, 72 h
Summary of the method: (§1)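 Cell-based read-outs (parasite growth in erythrocytes; class I HDAC activity in HeLa) were run with multiple repetitions of each assay to limit variability.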

[1] = Inhibition of class 1 histone deacetylase in human HeLa cells using FLUOR DE LYS as fluorescent substrate after 4 hrs by spectrophotometry; type: cell-based; summary of the method: as §1
Histone deacetylase 1 = Histone deacetylase 1 (Homo sapiens, UniProt Q13547); test: Inhibition of recombinant human His-tagged HDAC1 expressed in insect cells preincubated for 10 mins followed by addition of FLUOR DE LYS as fluorescent substrate measured after 1 hr by spectrophotometry
Chain of Histone deacetylase 1 (Q13547 whole entry): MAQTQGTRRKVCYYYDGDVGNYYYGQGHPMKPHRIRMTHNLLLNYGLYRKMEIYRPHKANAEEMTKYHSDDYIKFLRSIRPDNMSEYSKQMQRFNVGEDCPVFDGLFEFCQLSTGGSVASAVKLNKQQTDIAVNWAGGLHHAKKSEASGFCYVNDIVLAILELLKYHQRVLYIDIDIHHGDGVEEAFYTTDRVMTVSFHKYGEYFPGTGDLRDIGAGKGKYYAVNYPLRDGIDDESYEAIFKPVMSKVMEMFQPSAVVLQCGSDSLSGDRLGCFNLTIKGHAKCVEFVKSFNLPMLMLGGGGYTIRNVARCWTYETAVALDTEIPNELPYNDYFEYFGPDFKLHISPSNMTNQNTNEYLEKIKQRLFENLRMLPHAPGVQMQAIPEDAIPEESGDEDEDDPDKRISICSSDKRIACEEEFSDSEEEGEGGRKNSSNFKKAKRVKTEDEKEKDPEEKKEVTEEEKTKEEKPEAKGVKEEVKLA

HDAC1 = test: Selectivity index, ratio of IC50 for HDAC1 in human HeLa cells to EC50 for Plasmodium falciparum 3D7 infected human erythrocytes; type: toxicity, cell-based; conditions: read-out: Ratio IC50/EC50
[2] = Oral bioavailability in NMRI mouse at 10 mg/kg; type: ADME, organism-based; conditions: in vivo
[3] = Clearance in NMRI mouse plasma; type: ADME, organism-based
Plasma = test: Drug uptake in NMRI mouse plasma at 10 mg/kg, po; type: ADME, organism-based; conditions: in vivo
[4] = test system: Plasmodium falciparum 3D7; test: Inhibition of recombinant Plasmodium falciparum 3D7 Flag-tagged HDAC1 Y301H mutant assessed as loss of enzyme activity
Summary of the method: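 The Y301H mutant is a putative catalytic-site mutant of PfHDAC1. It was expressed as a Flag-fusion in insect or mammalian cells and purified on anti-Flag affinity gel. Deacetylase activity was measured in vitro with fluorogenic substrates, alongside wild-type PfHDAC1.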

[5] = Clearance in NMRI mouse plasma 2 mg/kg, iv by LC-MS/MS analysis; type: ADME, organism-based

## CNC(=O)CCCCC[C@H](NC(=O)Cn1ccnn1)c1ncc(-c2cc3ccccc3nc2OC)[nH]1
Plasmodium falciparum
  EC50: 1760 nM
[1]
  IC50: 6650 nM
Histone deacetylase 1
  IC50: 1760 nM
HDAC1
  selectivity ratio: 3.8
[2]
  bioavailability: 20%

## CNC(=O)CCCCC[C@H](NC(=O)C12CCN(CC1)CC2)c1ncc(-c2ccc3ccccc3c2)[nH]1
Plasmodium falciparum
  EC50: 310 nM
[1]
  IC50: 3770 nM
Histone deacetylase 1
  IC50: 340 nM
HDAC1
  selectivity ratio: 12
[3]
  clearance: 60 mL/min/kg
Plasma
  Drug uptake: Not Active

## CNC(=O)CCCCC[C@H](NC(=O)c1cncs1)c1ncc(-c2ccc3cc(C(F)(F)F)ncc3c2)[nH]1
Plasmodium falciparum
  EC50: 100 nM
[1]
  IC50: 2040 nM
Histone deacetylase 1
  IC50: 290 nM
HDAC1
  selectivity ratio: 20

## CNC(=O)CCCCC[C@H](NC(=O)c1cncs1)c1ncc(-c2cc3ccccc3[nH]c2=O)[nH]1
Plasmodium falciparum
  EC50: 500 nM
[1]
  IC50: > 25000 nM
Histone deacetylase 1
  IC50: > 2500 nM
HDAC1
  selectivity ratio: > 54

## CNC(=O)CCCCC[C@H](NC(=O)c1cncs1)c1ncc(-c2ccc3[nH]ncc3c2)[nH]1
Plasmodium falciparum
  EC50: 630 nM
[1]
  IC50: 7630 nM
Histone deacetylase 1
  IC50: 2120 nM
HDAC1
  selectivity ratio: 12

## CNC(=O)CCCCC[C@H](NC(=O)c1cncs1)c1ncc(-c2ccc3[nH]cnc3c2)[nH]1
Plasmodium falciparum
  EC50: 12000 nM
[1]
  IC50: > 25000 nM
Histone deacetylase 1
  IC50: > 2500 nM
HDAC1
  selectivity ratio: > 2.1

## CNC(=O)CCCCC[C@H](NC(=O)c1cncs1)c1ncc(-c2ccc3[nH]ccc3c2)[nH]1
Plasmodium falciparum
  EC50: 330 nM
[1]
  IC50: 6330 nM
Histone deacetylase 1
  IC50: 1280 nM
HDAC1
  selectivity ratio: 19

## CCC(=O)CCCCC[C@H](NC(=O)C1CN(C)C1)c1ncc(-c2cc3ccccc3nc2OC)[nH]1
[4]
  inhibition: inactive

## CNC(=O)CCCCC[C@H](NC(=O)c1cncs1)c1ncc(-c2ccc(-c3ccccc3)cc2)[nH]1
Plasmodium falciparum
  EC50: 7570 nM
[1]
  IC50: > 25000 nM
Histone deacetylase 1
  IC50: > 5000 nM
HDAC1
  selectivity ratio: > 3.3

## CNC(=O)CCCCC[C@H](NC(=O)c1cncs1)c1ncc(-c2ccc3ccccc3c2)[nH]1
Plasmodium falciparum
  EC50: 300 nM
[1]
  IC50: 1700 nM
Histone deacetylase 1
  IC50: 320 nM
HDAC1
  selectivity ratio: 5.7

## CNC(=O)CCCCC[C@H](NC(=O)c1cncs1)c1ncc(-c2ccc3[nH]nnc3c2)[nH]1
Plasmodium falciparum
  EC50: 10000 nM
[1]
  IC50: > 25000 nM
Histone deacetylase 1
  IC50: > 5000 nM
HDAC1
  selectivity ratio: > 2.5

## CNC(=O)CCCCC[C@H](NC(=O)c1cncs1)c1ncc(-c2ccc(-c3cscn3)cc2)[nH]1
Plasmodium falciparum
  EC50: 570 nM
[1]
  IC50: 8130 nM
Histone deacetylase 1
  IC50: 2160 nM
HDAC1
  selectivity ratio: 14

## CNC(=O)CCCCC[C@H](NC(=O)C12CCN(CC1)CC2)c1ncc(-c2cc3ccccc3nc2OC)[nH]1
Plasmodium falciparum
  EC50: 520 nM
[1]
  IC50: 2450 nM
Histone deacetylase 1
  IC50: 250 nM
HDAC1
  selectivity ratio: 4.7
[5]
  clearance: 10 mL/min/kg
Plasma
  Drug uptake: Not Active

## CNC(=O)CCCCC[C@H](NC(=O)c1cncs1)c1ncc(-c2ccc3ccccc3c2C)[nH]1
Plasmodium falciparum
  EC50: 23700 nM
[1]
  IC50: > 25000 nM
Histone deacetylase 1
  IC50: 23900 nM
HDAC1
  selectivity ratio: > 1

## CNC(=O)CCCCC[C@H](NC(=O)c1cncs1)c1ncc(-c2ccc3ccncc3c2)[nH]1
Plasmodium falciparum
  EC50: 270 nM
[1]
  IC50: 4750 nM
Histone deacetylase 1
  IC50: 600 nM
HDAC1
  selectivity ratio: 18

## CNC(=O)CCCCC[C@H](NC(=O)c1cncs1)c1ncc(-c2ccc3ccnc(OC)c3c2)[nH]1
Plasmodium falciparum
  EC50: 4860 nM
[1]
  IC50: 20100 nM
Histone deacetylase 1
  IC50: 2620 nM
HDAC1
  selectivity ratio: 4.1

## CNC(=O)CCCCC[C@H](NC(=O)c1cncs1)c1ncc(-c2ccc3cccnc3c2)[nH]1
Plasmodium falciparum
  EC50: 3810 nM
[1]
  IC50: > 25000 nM
Histone deacetylase 1
  IC50: > 5000 nM
HDAC1
  selectivity ratio: > 6.6

## CNC(=O)CCCCC[C@H](NC(=O)c1cncs1)c1ncc(-c2ccc3cc(OC)ncc3c2)[nH]1
Plasmodium falciparum
  EC50: 100 nM
[1]
  IC50: 1370 nM
Histone deacetylase 1
  IC50: 390 nM
HDAC1
  selectivity ratio: 14

## CNC(=O)CCCCC[C@H](NC(=O)c1cncs1)c1ncc(-c2cc3ccccc3nc2OC)[nH]1
Plasmodium falciparum
  EC50: 570 nM
[1]
  IC50: 890 nM
[2]
  bioavailability: 10%

## CCC(=O)CCCCC[C@H](NC(=O)C12CCN(CC1)CC2)c1ncc(-c2ccc3ccccc3c2)[nH]1
Plasmodium falciparum
  EC50: 38 nM
[1]
  IC50: 94 nM
Histone deacetylase 1
  IC50: 1.4 nM
HDAC1
  selectivity ratio: 2.5

## CNC(=O)CCCCC[C@H](NC(=O)c1cncs1)c1ncc(-c2cccc3cccnc23)[nH]1
Plasmodium falciparum
  EC50: 8280 nM
[1]
  IC50: > 25000 nM
Histone deacetylase 1
  IC50: > 2500 nM
HDAC1
  selectivity ratio: > 3

## CNC(=O)CCCCC[C@H](NC(=O)c1cncs1)c1ncc(-c2ccc(-n3cccn3)cc2)[nH]1
Plasmodium falciparum
  EC50: 900 nM
[1]
  IC50: 20500 nM
Histone deacetylase 1
  IC50: 2490 nM
HDAC1
  selectivity ratio: 23
